Rows were chosen to be rich in hits. Some 2.9% of all compounds tested hit in one or more screens of this group.
5HT1a ag: human 5-HT1a receptor agonists, primary screen, cell-based, CHO, Ga15 NFAT-bla reporter; activation, % at 10 µM; 5-hydroxytryptamine receptor 1A (Homo sapiens), P08908; 65,000 tested, 0.56% active; CHO 5-HT1a Ga15 NFAT-bla reporter, FRET ratio; 0% basal, 100% maximal reference agonist;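 active = activation above the screen-wide mean activation plus 3 SD, cut at about 19% in these data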
S1P1 ag pot: S1P1 agonists and agonism potentiators, primary screen, cell-based, primary and confirmation screens, CRE-bla reporter. Sphingosine 1-phosphate receptor 1 (Homo sapiens), P21453. S1P1 CRE-bla cells, forskolin, beta-lactamase FRET, potentiator mode; S1P1 agonist co-added at EC20, 2 nM; 100% = saturating reference agonist, 0% = basal. activation, % at 9.5 µM. 56,000 tested, 0.57% active;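 active = activation above a cutoff set at the mean activation of all tested compounds plus 3 SD, cut at about 54% in these data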;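 note: forskolin at 4 µM as EC80 and the EC20 agonist is SEW2871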
S1P3 agonist: human S1P3 receptor agonists, primary screen, cell-based, primary and confirmation, NFAT-BLA reporter; activation, % at 4.5 µM; Sphingosine 1-phosphate receptor 3 (Homo sapiens), Q99500; 60,000 tested, 0.1% active; S1P3 NFAT-BLA reporter cells, agonism, FRET ratio; relative to 1 µM S1P, basal subtracted;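 active = activation above the screen-wide mean plus 3 SD, cut at about 4.5% in these data, passing the limit was not always enough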
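Assay system: CHO cells stably expressing human S1P3, Gα16 and NFAT-β-lactamase reporter. Timing: overnight plating, 4 h compound 37 °C, 2 h substrate RT. Signal: β-lactamase FRET emission ratio 460/535 nm. Measure: percent activation versus median 1 µM S1P response, basal-subtracted, per plate. Repeats: primary screen single test, confirmation screen in triplicate.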
5HT1E ag: 5-HT1E receptor agonists, primary screen, cell-based, HTS; CHO 5-HT1E Ga15 NFAT-bla reporter, FRET; 0% DMSO wells, 100% control agonist wells; 5-hydroxytryptamine receptor 1E (Homo sapiens), P28566; activation, % at 6 µM; 65,000 tested, 0.69% active;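 active = activation above a set limit, the screen-wide mean activation plus 3 SD, cut at about 8.5% in these data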
Target sequence (P28566 whole entry, looked up): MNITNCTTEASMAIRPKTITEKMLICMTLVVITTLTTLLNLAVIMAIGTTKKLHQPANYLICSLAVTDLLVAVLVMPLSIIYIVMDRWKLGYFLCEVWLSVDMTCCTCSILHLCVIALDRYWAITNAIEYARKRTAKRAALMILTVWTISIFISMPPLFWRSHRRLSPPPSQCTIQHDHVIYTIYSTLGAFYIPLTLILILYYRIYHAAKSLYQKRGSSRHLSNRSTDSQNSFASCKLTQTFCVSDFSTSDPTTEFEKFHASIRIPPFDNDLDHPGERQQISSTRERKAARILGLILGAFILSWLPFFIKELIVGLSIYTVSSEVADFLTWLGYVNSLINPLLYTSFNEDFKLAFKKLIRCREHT
HTR1E antagonist: 5-HT1E receptor antagonists, primary screen, cell-based, HTS; 5-hydroxytryptamine receptor 1E (Homo sapiens), P28566; CHO 5-HT1E Ga15 NFAT-bla reporter, FRET, antagonist; inhibition, % at 6 µM; 65,000 tested, 0.99% active;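 active = inhibition above a set limit, the mean inhibition across every tested compound plus 3 SD, cut at about 29% in these data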;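 note: signal is the 460 over 535 nm emission ratio of beta-lactamase substrate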
5HT1a antag: human 5-HT1a receptor antagonists, primary screen, cell-based, CHO, Ga15 NFAT-bla reporter; 5-hydroxytryptamine receptor 1A (Homo sapiens), P08908; CHO 5-HT1a Ga15 NFAT-bla reporter, antagonist mode; inhibition, % at 10 µM; 62,000 tested, 0.68% active; AID 612, 2007;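 active = inhibition above the mean of all tested compounds plus 3 SD, cut at about 43% in these data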;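 note: receptor stimulated by 5-CT agonist at 100 nM near EC80; beta-lactamase reporter measured by ratiometric fluorescence of a cleavable substrate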
Each line names hits and unclear results; the compound was inactive in the other large screens.

CSc1nc2sc3c(c2c2nnnn12)CCC3	none (no result: 5HT1a antag)
O=C(NCc1ccco1)c1ccc(COCC(F)(F)F)cc1	none
COc1ccc(-n2c(C)c(C(C)=O)c3cc(O)ccc32)cc1	S1P1 ag pot 76 (no result: 5HT1a antag)
COc1ccc(Oc2c(-c3ccc(O)cc3O)n[nH]c2C)cc1	none
O=C(Nc1ccc(NC(=O)c2ccco2)nc1)c1ccccn1	5HT1E ag 34 (no result: S1P1 ag pot, S1P3 agonist)
CN1/C(=C/C(=O)c2nc(S(C)(=O)=O)ncc2Cl)C(C)(C)c2ccccc21	S1P1 ag pot 110, HTR1E antagonist 51, 5HT1a antag 62

Bioassay records from PubChem.
